Each structure is given as a SMILES string. Activity calls are given as the source filed them. No cut-off for these calls is given here. Bounds are passed on as bounds.

Usually ED50 stands for the dose that gives a 50% effect, or the effect in half of the subjects. The low end stands for greater potency, the high end for weaker potency. The term IC50 denotes the midpoint of a concentration-inhibition curve. Low readings indicate greater potency in that assay, high ones weaker potency in that assay.

The species entered for assay [1] is Rattus norvegicus. The assay is described as follows: Inhibition of conditioned avoidance response (CAR) in fasted male Sprague-Dawley rats. In kind it is functional. The gist of the method: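 Rats trained to climb or hurdle a barrier in a shuttle box within 30 s. Training was 11 trials at 3-min intervals on day 1, then one foot-shock reinforcement and two trials daily for 9 days. On day 10, groups of 5-10 rats were given drug or vehicle by oral gavage and tested.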

The species named for assay [2] is Rattus norvegicus. Kind of assay: Inhibition of apomorphine induced stereotypy in nonfasted male Sprague-Dawley rats; inactive. In kind it is functional, organism-based.
The target in assay [3] is T1, Adrenergic receptor alpha-1 (Rattus norvegicus, UniProt P15823+P23944+P43140).
T1 sequence (P15823 whole entry): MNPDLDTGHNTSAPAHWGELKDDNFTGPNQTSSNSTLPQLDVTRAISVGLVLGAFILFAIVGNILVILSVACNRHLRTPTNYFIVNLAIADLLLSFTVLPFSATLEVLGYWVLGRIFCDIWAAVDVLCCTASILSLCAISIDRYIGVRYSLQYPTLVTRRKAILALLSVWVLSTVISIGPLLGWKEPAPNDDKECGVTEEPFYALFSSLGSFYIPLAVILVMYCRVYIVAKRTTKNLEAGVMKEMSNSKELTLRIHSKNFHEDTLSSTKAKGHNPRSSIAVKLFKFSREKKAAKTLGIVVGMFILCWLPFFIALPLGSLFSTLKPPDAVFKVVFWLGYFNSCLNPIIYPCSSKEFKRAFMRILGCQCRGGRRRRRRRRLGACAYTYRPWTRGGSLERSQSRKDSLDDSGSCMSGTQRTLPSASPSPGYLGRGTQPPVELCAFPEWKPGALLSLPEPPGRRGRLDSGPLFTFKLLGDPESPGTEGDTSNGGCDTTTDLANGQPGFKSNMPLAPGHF
T1 sequence (P23944 whole entry): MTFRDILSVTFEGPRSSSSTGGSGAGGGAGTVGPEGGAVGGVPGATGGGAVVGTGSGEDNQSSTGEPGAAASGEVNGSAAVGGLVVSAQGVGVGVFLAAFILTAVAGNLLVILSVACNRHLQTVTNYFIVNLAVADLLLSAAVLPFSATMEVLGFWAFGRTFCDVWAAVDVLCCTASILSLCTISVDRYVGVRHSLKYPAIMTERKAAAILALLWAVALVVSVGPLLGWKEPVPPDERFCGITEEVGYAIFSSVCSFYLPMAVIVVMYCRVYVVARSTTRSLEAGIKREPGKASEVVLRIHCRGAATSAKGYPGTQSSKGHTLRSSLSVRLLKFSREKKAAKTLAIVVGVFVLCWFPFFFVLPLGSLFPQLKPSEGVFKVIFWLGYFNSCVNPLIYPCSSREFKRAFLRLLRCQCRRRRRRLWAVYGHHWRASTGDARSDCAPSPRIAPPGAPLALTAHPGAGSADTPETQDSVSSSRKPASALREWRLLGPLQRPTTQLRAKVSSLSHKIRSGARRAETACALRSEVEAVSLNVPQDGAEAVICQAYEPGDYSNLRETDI
T1 sequence (P43140 whole entry): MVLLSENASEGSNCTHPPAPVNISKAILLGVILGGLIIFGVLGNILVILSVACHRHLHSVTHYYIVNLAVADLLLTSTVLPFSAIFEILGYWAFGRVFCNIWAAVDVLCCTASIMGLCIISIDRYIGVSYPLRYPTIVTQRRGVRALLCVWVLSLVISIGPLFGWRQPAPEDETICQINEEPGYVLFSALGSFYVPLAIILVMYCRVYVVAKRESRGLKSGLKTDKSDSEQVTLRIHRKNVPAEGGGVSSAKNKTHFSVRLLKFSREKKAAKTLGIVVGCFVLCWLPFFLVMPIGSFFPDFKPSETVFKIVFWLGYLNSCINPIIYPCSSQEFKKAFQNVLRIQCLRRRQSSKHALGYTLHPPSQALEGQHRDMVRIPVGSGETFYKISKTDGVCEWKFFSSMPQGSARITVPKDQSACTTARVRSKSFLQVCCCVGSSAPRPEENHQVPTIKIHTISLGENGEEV
Kind of assay: Inhibition of [3H]WB-4101 binding to alpha-1-adrenergic receptor from rat cerebral cortex membranes. In kind it is cell membranes, Membrane.

The species entered for assay [4] is Rattus norvegicus. Kind of assay: Induction of catalepsy in nonfasted, male Sprague-Dawley rats (dose that produced catalepsy in 50% of the animals); value may range from 27.5 to 74.3. In kind it is functional.
The species entered for assay [5] is Rattus norvegicus. The assay is described as follows: Inhibition of apomorphine induced stereotypy in nonfasted male Sprague-Dawley rats. In kind it is functional. The gist of the method:
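Groups of 10 nonfasted male Sprague–Dawley rats got test drug by oral gavage. At the previously determined time of peak effect they were challenged with apomorphine 0.5 mg/kg sc and watched for 30 min in individual cages for sniffing, licking, rearing and biting. Inhibition meant all of these were blocked for the full 30 min. ED50 was taken by Berkson's method.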

For assay [6], the species on record is Rattus norvegicus. The assay is described as follows: Induction of catalepsy in nonfasted, male Sprague-Dawley rats (dose that produced catalepsy in 50% of the animals); value may range from 58.7 to 141.5. In kind it is functional.
The species entered for assay [7] is Rattus norvegicus. The assay is described as follows: Induction of catalepsy in nonfasted, male Sprague-Dawley rats (dose that produced catalepsy in 50% of the animals); value may range from 69.6 to 172.9. In kind it is functional.
The species named for assay [8] is Rattus norvegicus. Kind of assay: Induction of catalepsy in nonfasted, male Sprague-Dawley rats (dose that produced catalepsy in 50% of the animals); value may range from 77.0 to 151.3. In kind it is functional.

`CC1(C)CC(=O)N(CCCCN2CCN(c3ncccn3)CC2)C(=O)C1` [GEPIRONE] returned an ED50 in assay [1] of 52.5 mg/kg. Besides, the NA result in assay [2] is “inactive”.
In assay [1], `O=C1CC2(CCCC2)CC(=O)N1CCCN1CCN(c2cccc(Cl)c2)CC1` yielded an ED50 of 28.2 mg/kg. In assay [3], this compound gave a half-inhibitory concentration (IC50) of 150 nM.
The like results for `O=C1CC2(CCCCCC2)C(=O)N1CCCCN1CCN(c2ncccn2)CC1` were, in that order, 51.5 mg/kg and more than 1000 nM.
In assay [1], `Cc1ccccc1N1CCN(CCCCN2C(=O)CC3(CCCC3)CC2=O)CC1` gave a median effective dose (ED50) of approximately 100 mg/kg. The compound further showed a concentration for half-maximal inhibition (IC50) in assay [3] of 44 nM.
Take `CSc1ccc2c(c1)N(CCC1CCCCN1C)c1ccccc1S2` (centres undefined) [THIORIDAZINE]: the figures for the ED50 in assay [4] and in assay [1] were 45.2 mg/kg and 126 mg/kg, respectively.
Consider `O=C1CC2(CCCC2)CC(=O)N1CCCCN1CCN(c2ccccc2[N+](=O)[O-])CC1`, for which the ED50 in assay [1] was 48.8 mg/kg. Besides, the IC50 in assay [3] turned out to be 110 nM.
Take `O=C1CC2(CCCC2)CC(=O)N1CCCCN1CCN(c2ncccn2)CC1` [BUSPIRONE]: in assay [5], the 50% effective dose (ED50) was 28 mg/kg.
Compound `O=C1CCC2(CCCC2)CC(=O)N1CCCCN1CCN(c2ncccn2)CC1` had a median effective dose (ED50) in assay [1] of more than 50 mg/kg. The compound also yielded an IC50 in assay [3] of 820 nM.
With `O=C1CC2(CCCC2)CC(=O)N1CCCCN1CCN(c2ccccc2F)CC1`, the 50% effective dose (ED50) was 37.1 mg/kg in assay [1] and 91.1 mg/kg in assay [6].
`COc1ccccc1N1CCN(CCCCN2C(=O)CC3(CCCC3)CC2=O)CC1` displayed a 50% effective dose (ED50) in assay [1] of 20.5 mg/kg. Moreover, in assay [3], the IC50 came out at 13 nM.
The like results for `O=C1CC2(CCCC2)CC(=O)N1CCCCN1CCN(c2cccc(Cl)c2)CC1` were, in that order, 27.6 mg/kg and 23 nM.
As for `COc1ccccc1N1CCN(CCN2C(=O)CC3(CCCC3)CC2=O)CC1` [BMY-7378], the 50% effect level in assay [1] (ED50) was put at a dose of 52.1 mg/kg.
Still for that read-out and setting: next, `N#Cc1cccnc1N1CCN(CCN2C(=O)CC3(CCCC3)CC2=O)CC1`: more than 100 mg/kg.
As to `Cc1ccnc(N2CCN(CCCCN3C(=O)CC4(CCCC4)CC3=O)CC2)n1`, in assay [1], the ED50 amounted to 52.4 mg/kg. Further, in assay [3], the half-maximal inhibitory concentration (IC50) is reported as more than 1000 nM.
Compound `O=C(CCCN1CCC(O)(c2ccc(Cl)cc2)CC1)c1ccc(F)cc1` [HALOPERIDOL] had an ED50 in assay [1] of 2.8 mg/kg.
In assay [1], `COc1cccnc1N1CCN(CCCCN2C(=O)CC3(CCCC3)CC2=O)CC1` had a 50% effective dose (ED50) of 55.2 mg/kg. In assay [3], this compound displayed an IC50 of 65 nM.
Compound `CN1CCN(C2=Nc3cc(Cl)ccc3Nc3ccccc32)CC1` [CLOZAPINE] came in with an ED50 in assay [1] of 24.1 mg/kg.
On the same count and under the same terms, next, `COc1ccccc1N1CCN(CCN2C(=O)C(C)CC(C)C2=O)CC1` (centres undefined): more than 100 mg/kg.
Consider `O=C1CC2(CCCC2)CC(=O)N1CCCCN1CCN(c2ccccc2Cl)CC1`, for which the figures for the median effective dose (ED50) in assay [7] and in assay [1] were 109 mg/kg and 77.8 mg/kg, respectively.
Regarding `COc1ccccc1N1CCN(CCN2C(=O)CC(C)(C)CC2=O)CC1`, the ED50 in assay [1] came out at 91.2 mg/kg. The 50% inhibitory concentration (IC50) in assay [3] is 895 nM.
Compound `COc1ccccc1N1CCN(CCCN2C(=O)CC3(CCCC3)CC2=O)CC1` yielded an ED50 in assay [1] of 24.1 mg/kg. The compound also came in with a concentration for half-maximal inhibition (IC50) in assay [3] of 19 nM.
The like results for `O=C1CC2(CCCC2)CC(=O)N1CCCCN1CCN(c2ccccn2)CC1` were, in that order, 34 mg/kg and 275 nM.
On to `N#Cc1cccnc1N1CCN(CCCCN2C(=O)CC3(CCCC3)CC2=O)CC1`, for which the ED50 in assay [1] was determined as 45 mg/kg; in assay [5], 36.6 mg/kg. The IC50 in assay [3] came to 360 nM.
Compound `O=C1C2C3C=CC(CC3)C2C(=O)N1CCCCN1CCN(c2ncccn2)CC1` (centres undefined) gave a median effective dose (ED50) in assay [1] of more than 100 mg/kg.
Same read-out and setting: in the case of `N#Cc1cccnc1N1CCN(CCCN2C(=O)CC3(CCCC3)CC2=O)CC1` it was more than 100 mg/kg.
Consider `O=C1CC2(CCCCC2)C(=O)N1CCCCN1CCN(c2ncccn2)CC1`, for which it took a dose of 58.4 mg/kg to reach the 50% effect level in assay [1] (ED50). In assay [3], this compound had an IC50 of more than 1000 nM.
For `COc1ccccc1N1CCN(CCN2C(=O)CC3(CCCCC3)C2=O)CC1` the same measures were 50 mg/kg and 240 nM.
The compound `O=C1CC2(CCCC2)CC(=O)N1CCCN1CCN(c2ncccn2)CC1` displayed an ED50 in assay [1] of more than 100 mg/kg.
On to `O=C1CC2(CCCC2)CC(=O)N1CCCCN1CCN(c2ccccc2)CC1`, for which the median effective dose (ED50) was found to be 108 mg/kg in assay [8] and 30.7 mg/kg in assay [1].
`O=C1CC2(CCCC2)CC(=O)N1CCCCCN1CCN(c2ncccn2)CC1` displayed an ED50 in assay [1] of more than 100 mg/kg.
In assay [1], `COc1ccccc1N1CCN(CCN2C(=O)CCC(C)(C)C2=O)CC1` had an ED50 of 55.3 mg/kg. For the same compound, the IC50 in assay [3] was determined as 480 nM.
Take `O=C1CC2(CCCC2)CC(=O)N1CCN1CCN(c2ccccc2)CC1`: the ED50 in assay [1] is more than 100 mg/kg.
`CC12CC1(C)C(=O)N(CCCCN1CCN(c3ncccn3)CC1)C2=O` (centres undefined) displayed an ED50 in assay [1] of 91.6 mg/kg. In addition, the half-inhibitory concentration (IC50) in assay [3] worked out at 680 nM.
`O=C1CC2(CCCC2)CC(=O)N1CCN1CCN(c2cccc(Cl)c2)CC1` registered a median effective dose (ED50) in assay [1] of more than 100 mg/kg.
`COc1ccccc1N1CCN(CCN2C(=O)CC3(CCCCCCC3)C2=O)CC1` gave an ED50 in assay [1] of 69.9 mg/kg. Besides, the IC50 in assay [3] is more than 1000 nM.

(Values after ChEMBL document CHEMBL1122323 (J Med Chem, 1983).)
